Measured values: article PMC9851027 (ACS Omega, 2023)
Peptide text beside a SMILES is read from it. * marks the point of attachment. Propionyl = CCC(=O)*

How the values were obtained:
[1] = target: T1, human NMUR2 (Homo sapiens, UniProt Q9GZQ4); assay: Functional in vitro FLIPR calcium mobilization assay; type: cell-based; settings: SD
Procedure, shortened: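 Recombinant Chem-1 cells overexpressing full-length human NMUR2, grown in DMEM/10% FBS with selection, seeded at 5×10^5 cells/mL 16 h before assay. Loaded with Calcium 6 dye plus 2 mM probenecid for 60 min at 37 °C. Fractions given as 12-point 1:3 dilutions in HBSS/20 mM Hepes/0.1% BSA, final 1.1 μM–[…]. Read by FLIPR at 0.5 Hz as peak minus baseline fluorescence; Hill fit, mean ± standard deviation of two experiments.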

[2] = target: T1, human NMUR2; assay: Competitive radioligand binding assay with [^125I]NMU-8

T1 sequence (Q9GZQ4 whole entry): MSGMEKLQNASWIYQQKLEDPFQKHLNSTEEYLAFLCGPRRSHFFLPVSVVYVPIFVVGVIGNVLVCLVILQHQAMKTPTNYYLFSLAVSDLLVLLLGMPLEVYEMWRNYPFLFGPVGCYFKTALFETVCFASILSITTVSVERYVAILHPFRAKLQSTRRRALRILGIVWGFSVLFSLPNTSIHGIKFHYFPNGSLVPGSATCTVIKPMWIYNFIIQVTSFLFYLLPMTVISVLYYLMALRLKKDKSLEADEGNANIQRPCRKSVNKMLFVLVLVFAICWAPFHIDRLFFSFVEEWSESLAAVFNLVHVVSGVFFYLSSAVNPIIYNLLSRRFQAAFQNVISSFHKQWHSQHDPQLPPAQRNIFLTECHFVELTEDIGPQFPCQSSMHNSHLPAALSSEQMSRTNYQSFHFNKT

CCC(=O)N[C@H](C(=O)N[C@@H](CC(C)C)C(=O)N[C@@H](CCC(N)=O)C(=O)N[C@@H](CCCNC(=N)N)C(=O)NCC(=O)N[C@@H](CO)C(=O)NCC(=O)N[C@H](C(=O)N[C@@H](C)C(=O)N[C@@H](C)C(=O)N[C@H](C(=O)N[C@@H](CC(=O)O)C(=O)N[C@@H](Cc1ccccc1)C(=O)N[C@H](C(=O)N[C@@H](CCCCN)C(=O)N[C@@H](CCCCN)C(=O)N[C@@H](CC(=O)O)C(=O)N[C@@H](Cc1c[nH]cn1)C(=O)N[C@H](C(=O)N[C@@H](C)C(=O)N[C@H](C(=O)N[C@@H](Cc1c[nH]c2ccccc12)C(=O)NCC(=O)N[C@@H](CCCNC(=N)N)C(=O)N1CCC[C@H]1C(=O)N[C@@H](Cc1ccccc1)C(=O)N[C@@H](Cc1ccccc1)C(=O)N[C@@H](CC(C)C)C(=O)N[C@@H](Cc1ccccc1)C(=O)N[C@@H](CCCNC(=N)N)C(=O)N1CCC[C@H]1C(=O)N[C@@H](CCCNC(=N)N)C(=O)N[C@@H](CC(N)=O)C(N)=O)[C@@H](C)O)[C@@H](C)O)[C@@H](C)O)C(C)C)[C@@H](C)O)[C@@H](C)CC [fraction c] (Propionyl-ILQRGSGTAAVDFTKKDHTATWGRPFFLFRPRN-NH2)
EC50 [1]: 1.02 nM
IC50 [2]: 2.19 nM
